Measured values reported in PMC7413294 (Heterocycles, 2019).
Values joined by “and” are separate entries in the source; they are usually repeats but may differ in a detail not shown here. Equal values may be shown once. Read-outs that look alike come from different tables or passages of the source.

How the values were obtained:
[1] = test system: PTZ-induced seizures; experiment: Pentylenetetrazole; type: in vivo, mouse; conditions: 30 mg/Kg; for Inhibition ratio (%) of fatality in PTZ-model of mice: 20-min observation period, 100 minus death ratio; for Latency to fatality (minutes) in PTZ model of mice: first 20 minutes of testing
Summary of the method: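 Mice received pentylenetetrazol at 40 mg/kg by intraperitoneal injection; test compound groups were compared with vehicle (2% DMSO in 0.5% hydroxypropyl cellulose), […]. Deaths were recorded within a 20-min cutoff. Inhibition ratio was 100 minus the % of mice that died. Latency to fatality was recorded per mouse as mean ± SEM. Experimenters were blinded.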

[2] = test system: K-channel; experiment: Whole-cell patch clamp inhibition of K-channel; type: cell-based; conditions: mouse DRG neurons
Summary of the method: (§1)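 Lumbar DRG neurons from 1–6 month-old C57 mice, digested in HBSS with 1 mg/mL collagenase and 0.5 mg/mL trypsin (35°C, 45–50 min). Neurons triturated, plated on poly-L-ornithine coverslips and kept in modified Krebs solution at 21°C. Whole-cell voltage clamp at room temperature. Compound applied by rapid local solution exchange; currents normalized to control to give % inhibition; sigmoidal dose-response fits.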

[3] = biological target: T-Cav3.2-channel (Mus musculus, UniProt O88427); experiment: Whole-cell patch clamp inhibition of T-Cav3.2 channel in mouse DRG neurons; type: cell-based
Summary of the method: as §1

[4] = test system: Na-channel; experiment: Whole-cell patch clamp inhibition of Na-channel in mouse DRG neurons; type: cell-based; conditions: for IC50: read-out: IC50, Na- channel in DRG neurons
Summary of the method: as §1

[5] = biological target: Cav3.2 channels expressed in HEK-293 cells (Homo sapiens, UniProt O95180); experiment: Whole-cell patch clamp inhibition of Cav3.2 channels expressed in HEK293 cells; type: cell-based
Summary of the method: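 Tetracycline-inducible HEK293 line, G418-selected, reseeded on poly-D-lysine coverslips; Cav3.2 induced after 24 h with 1 µg/mL tetracycline. Whole-cell voltage clamp at room temperature. External solution: choline-Cl/TEA-Cl with 2 mM CaCl2. Internal solution: CsCl/EGTA. Holding potential -100 mV, then 100 ms depolarizing steps of 10 mV at 10 s intervals. Compound applied by rapid solution exchange; currents normalized to control; sigmoidal dose-response fits.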

[6] = test system: pentylenetetrazole-induced seizures; conditions: 30 mg/Kg; cited from earlier work
[7] = test system: L-type calcium channels; conditions: read-out: IC50, L-type calcium channels; cited from earlier work
[8] = test system: T-type calcium channels; conditions: read-out: IC50, T-type calcium channels; cited from earlier work
[9] = DRG neuron, read-out: Inhibition (%) of T-Cav3.2- channel in DRG neurons

Sequence of T-Cav3.2-channel (O88427 whole entry): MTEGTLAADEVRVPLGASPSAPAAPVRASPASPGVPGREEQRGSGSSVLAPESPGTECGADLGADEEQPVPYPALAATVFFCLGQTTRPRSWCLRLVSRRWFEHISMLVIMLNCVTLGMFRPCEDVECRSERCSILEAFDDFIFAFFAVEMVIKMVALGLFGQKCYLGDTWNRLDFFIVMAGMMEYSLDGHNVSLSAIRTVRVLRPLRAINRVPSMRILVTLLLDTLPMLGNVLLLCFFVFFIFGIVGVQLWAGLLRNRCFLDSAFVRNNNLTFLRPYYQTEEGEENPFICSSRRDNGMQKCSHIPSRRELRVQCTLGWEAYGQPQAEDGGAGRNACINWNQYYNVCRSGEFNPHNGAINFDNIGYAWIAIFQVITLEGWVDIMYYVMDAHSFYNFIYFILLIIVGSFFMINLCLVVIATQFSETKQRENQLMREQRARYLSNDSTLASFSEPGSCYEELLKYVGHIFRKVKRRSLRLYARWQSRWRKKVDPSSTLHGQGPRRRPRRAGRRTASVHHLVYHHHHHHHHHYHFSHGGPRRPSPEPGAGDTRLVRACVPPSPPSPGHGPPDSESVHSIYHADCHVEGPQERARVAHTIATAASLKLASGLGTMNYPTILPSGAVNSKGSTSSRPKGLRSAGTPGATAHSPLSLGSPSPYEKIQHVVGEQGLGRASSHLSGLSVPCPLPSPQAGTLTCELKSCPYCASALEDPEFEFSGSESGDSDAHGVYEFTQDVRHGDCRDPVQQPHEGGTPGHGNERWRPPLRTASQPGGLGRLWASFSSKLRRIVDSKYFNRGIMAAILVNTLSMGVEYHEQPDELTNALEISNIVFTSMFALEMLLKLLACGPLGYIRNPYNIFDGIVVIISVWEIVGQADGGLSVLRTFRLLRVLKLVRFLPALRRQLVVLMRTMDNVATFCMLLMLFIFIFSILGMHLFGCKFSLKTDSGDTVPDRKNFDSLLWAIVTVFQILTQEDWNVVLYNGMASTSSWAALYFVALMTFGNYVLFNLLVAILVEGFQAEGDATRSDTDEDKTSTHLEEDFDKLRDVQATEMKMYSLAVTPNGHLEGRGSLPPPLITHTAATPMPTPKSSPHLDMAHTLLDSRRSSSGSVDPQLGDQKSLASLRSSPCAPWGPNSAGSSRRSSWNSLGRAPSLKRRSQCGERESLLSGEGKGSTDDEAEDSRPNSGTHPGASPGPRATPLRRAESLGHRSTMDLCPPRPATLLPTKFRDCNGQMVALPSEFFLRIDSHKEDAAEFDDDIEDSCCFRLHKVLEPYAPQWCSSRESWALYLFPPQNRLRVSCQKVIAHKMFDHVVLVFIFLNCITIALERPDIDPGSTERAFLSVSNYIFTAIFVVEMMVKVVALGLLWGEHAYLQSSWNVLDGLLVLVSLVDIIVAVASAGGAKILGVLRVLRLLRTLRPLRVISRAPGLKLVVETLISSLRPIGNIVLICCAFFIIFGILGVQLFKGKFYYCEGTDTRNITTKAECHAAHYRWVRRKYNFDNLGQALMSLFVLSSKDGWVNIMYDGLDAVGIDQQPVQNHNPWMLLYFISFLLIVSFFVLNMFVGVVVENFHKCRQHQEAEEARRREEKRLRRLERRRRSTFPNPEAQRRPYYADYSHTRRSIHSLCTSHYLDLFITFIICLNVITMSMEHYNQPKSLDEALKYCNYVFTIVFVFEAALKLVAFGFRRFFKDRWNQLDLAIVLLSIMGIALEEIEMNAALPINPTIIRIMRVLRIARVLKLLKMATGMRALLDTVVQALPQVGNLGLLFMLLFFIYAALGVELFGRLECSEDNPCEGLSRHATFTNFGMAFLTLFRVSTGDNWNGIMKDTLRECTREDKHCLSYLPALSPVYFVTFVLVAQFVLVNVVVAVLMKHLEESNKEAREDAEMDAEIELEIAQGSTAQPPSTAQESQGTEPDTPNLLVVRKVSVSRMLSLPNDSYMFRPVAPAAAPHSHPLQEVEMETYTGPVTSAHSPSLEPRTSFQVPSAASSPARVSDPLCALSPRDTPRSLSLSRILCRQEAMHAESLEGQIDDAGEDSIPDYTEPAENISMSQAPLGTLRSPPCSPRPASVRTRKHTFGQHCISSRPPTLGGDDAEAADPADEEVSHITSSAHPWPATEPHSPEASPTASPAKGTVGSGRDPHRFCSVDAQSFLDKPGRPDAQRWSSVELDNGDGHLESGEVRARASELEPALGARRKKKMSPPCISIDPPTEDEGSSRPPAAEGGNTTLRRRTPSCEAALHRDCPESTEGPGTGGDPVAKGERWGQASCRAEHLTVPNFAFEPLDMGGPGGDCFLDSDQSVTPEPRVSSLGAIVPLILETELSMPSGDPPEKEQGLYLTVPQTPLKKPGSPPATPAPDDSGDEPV
Sequence of Cav3.2 channels expressed in HEK-293 cells (O95180 whole entry): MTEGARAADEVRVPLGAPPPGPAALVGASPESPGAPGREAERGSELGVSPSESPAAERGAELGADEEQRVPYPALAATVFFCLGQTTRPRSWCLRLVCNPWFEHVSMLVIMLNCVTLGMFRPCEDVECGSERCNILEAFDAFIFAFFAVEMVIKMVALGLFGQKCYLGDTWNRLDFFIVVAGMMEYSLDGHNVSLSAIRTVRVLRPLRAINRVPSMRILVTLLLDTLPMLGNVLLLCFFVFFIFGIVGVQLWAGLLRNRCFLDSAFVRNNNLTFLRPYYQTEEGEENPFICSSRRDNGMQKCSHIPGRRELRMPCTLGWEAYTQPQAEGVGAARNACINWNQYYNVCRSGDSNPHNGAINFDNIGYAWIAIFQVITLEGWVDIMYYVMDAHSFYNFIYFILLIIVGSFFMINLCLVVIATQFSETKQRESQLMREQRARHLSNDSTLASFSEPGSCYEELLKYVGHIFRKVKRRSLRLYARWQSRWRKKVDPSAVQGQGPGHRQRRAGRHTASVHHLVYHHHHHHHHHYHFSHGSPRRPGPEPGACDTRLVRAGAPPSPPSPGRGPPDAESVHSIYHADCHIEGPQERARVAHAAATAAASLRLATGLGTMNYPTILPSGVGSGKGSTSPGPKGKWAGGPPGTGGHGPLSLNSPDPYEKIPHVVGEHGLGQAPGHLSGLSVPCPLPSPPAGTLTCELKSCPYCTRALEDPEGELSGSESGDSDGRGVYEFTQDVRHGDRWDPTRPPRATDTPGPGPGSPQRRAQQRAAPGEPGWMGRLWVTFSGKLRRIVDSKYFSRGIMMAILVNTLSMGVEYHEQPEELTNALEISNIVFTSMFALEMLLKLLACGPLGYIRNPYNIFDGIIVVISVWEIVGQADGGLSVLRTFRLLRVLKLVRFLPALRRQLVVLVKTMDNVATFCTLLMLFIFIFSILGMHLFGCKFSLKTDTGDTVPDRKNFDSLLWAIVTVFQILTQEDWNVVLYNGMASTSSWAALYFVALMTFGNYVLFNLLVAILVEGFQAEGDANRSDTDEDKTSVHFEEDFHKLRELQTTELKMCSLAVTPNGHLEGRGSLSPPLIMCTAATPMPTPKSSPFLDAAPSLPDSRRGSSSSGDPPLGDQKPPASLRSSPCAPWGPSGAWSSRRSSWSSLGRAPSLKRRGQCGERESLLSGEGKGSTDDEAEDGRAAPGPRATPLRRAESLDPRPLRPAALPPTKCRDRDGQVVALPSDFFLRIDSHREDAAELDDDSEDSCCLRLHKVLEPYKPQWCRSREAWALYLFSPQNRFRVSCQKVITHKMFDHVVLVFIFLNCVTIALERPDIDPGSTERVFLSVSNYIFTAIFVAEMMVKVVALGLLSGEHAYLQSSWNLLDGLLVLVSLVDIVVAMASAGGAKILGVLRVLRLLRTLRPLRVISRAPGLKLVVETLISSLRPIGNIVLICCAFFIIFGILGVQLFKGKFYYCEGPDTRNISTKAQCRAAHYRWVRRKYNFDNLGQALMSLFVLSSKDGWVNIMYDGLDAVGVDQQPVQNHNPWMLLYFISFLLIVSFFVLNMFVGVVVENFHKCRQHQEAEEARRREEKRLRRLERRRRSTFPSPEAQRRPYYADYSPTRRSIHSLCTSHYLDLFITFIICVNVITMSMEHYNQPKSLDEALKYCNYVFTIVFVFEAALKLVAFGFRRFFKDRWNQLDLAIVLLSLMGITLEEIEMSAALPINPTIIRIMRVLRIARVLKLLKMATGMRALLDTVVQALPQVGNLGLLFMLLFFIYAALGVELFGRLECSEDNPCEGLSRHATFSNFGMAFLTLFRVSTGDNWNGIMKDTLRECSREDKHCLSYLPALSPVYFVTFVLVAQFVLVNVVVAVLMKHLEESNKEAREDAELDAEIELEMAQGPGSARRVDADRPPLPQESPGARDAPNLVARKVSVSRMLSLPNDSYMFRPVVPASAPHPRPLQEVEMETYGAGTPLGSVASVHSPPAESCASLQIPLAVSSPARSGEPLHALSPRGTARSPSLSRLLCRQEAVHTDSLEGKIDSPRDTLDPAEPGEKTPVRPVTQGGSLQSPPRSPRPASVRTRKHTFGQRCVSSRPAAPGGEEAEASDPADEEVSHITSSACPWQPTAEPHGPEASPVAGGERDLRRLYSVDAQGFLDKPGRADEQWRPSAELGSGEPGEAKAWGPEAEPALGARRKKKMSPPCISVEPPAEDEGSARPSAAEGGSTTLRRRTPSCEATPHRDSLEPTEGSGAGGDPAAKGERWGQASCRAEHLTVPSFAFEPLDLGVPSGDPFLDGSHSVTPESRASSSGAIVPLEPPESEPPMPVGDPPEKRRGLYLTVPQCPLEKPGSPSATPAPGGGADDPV

inhibition at 1 µM [3, 9] | Structure (SMILES) | Inhibition ratio (%) of fatality in PTZ-model of mice [1] | Latency to fatality (minutes) in PTZ model of mice [1] | Inhibition (%) of K-channel in DRG neurons, IA (rapid inactivating potassium current) ([2]; 1 µM, IA) | Inhibition (%) of K-channel in DRG neurons, IKd (delayed rectifier potassium current) ([2]; 1 µM, IKd) | Inhibition (%) of Na- channel in DRG neurons ([4]; 1 µM) | also measured
 | CC(C)(C)NC(=O)CN1CCC(CNC(=O)c2cc(F)cc(Cl)c2)CC1 [Compound Z944, reference compound] | 33% and 33.3 (n=6) % | 15.2±3.1 (n=6) minutes | 34.5±15.0% | 44.9±17.7% | 49.7±6% | Inhibition (%) of T-Cav3.2- channel in HEK293 cells ([5]; 0.25 µM, HEK293 cells): 74.5±7.8 (0.25 µM, in HEK293 cells) (n=6) %; IC50 [4]: 510 nM; Protective effect on seizures, pentylenetetrazole-induced fatality rat model [6]: 33%
44.2 ± 5.6% | c1ccc(-c2nnc(N3CCCCC3)o2)cc1 [Compound 12, 1-(5-Phenyl-1,3,4-oxadiazol-2-yl)piperidine] |  |  | 21.9±8.6% | 31.6±5.5% | 25.7±6.3% | IC50 ([2]; read-out: IC50, K-channel IA in DRG neurons, IA): 19600 nM; IC50 ([2]; read-out: IC50, K-channel IKd in DRG neurons, IKd): 2600 nM; inhibition at 1 µM ([5]; HEK293, read-out: Inhibition (%) of T-Cav3.2- channel in HEK293 cells): 64.6%; IC50 [4]: 2100 nM
 | O=C1c2cc(Cl)c(Cl)cc2C(=O)N1c1nnc(-c2ccc(Cl)s2)o1 [Compound 6, 5,6-Dichloro-2-(5-(5-chlorothiophen-2-yl)-1,3,4-oxadiazol-2-yl)isoindoline-1,3-dione] | 0% and 0 (n=8) % | 1.9±0.3 (n=8) minutes |  |  |  | Inhibition (%) of K-channel in DRG neurons, IA (rapid inactivating potassium current) ([2]; 3.3 µM, IA): −11.6%; Inhibition (%) of K-channel in DRG neurons, IKd (delayed rectifier potassium current) ([2]; 3.3 µM, IKd): −17.8%; inhibition at 3.3 µM [3, 9]: 9.8%; Inhibition (%) of Na- channel in DRG neurons ([4]; 3.3 µM): 100 (3.3 µM) (n=1) %
60.9% | O=C(Nc1nnc(-c2ccccc2F)o1)c1ccc(Cl)s1 [Compound 15, 5-Chloro-N-(5-(2-fluorophenyl)-1,3,4-oxadiazol-2-yl)thiophene-2-carboxamide] |  |  |  |  |  | 
 | COCC(=O)O[C@]1(CCN(C)CCCc2nc3ccccc3[nH]2)CCc2cc(F)ccc2[C@@H]1C(C)C [Mibefradril] |  |  |  |  |  | IC50 [7]: 3000 nM; IC50 [8]: 100 nM
79.5% | O=C(CN1CCC(C(=O)Nc2nnc(-c3ccc(Cl)s3)o2)CC1)Nc1ccccc1 [Compound 9, 1-((Phenylcarbamoyl)methyl)-N-(5-(5-chlorothiophen-2-yl)-1,3,4-oxadiazol-2-yl)piperidine-4-carboxamide] |  |  |  |  |  | 
5% | O=C(CCc1cccc(Cl)c1)Nc1nnc(-c2ccccc2)o1 [Compound 10, 3-(3-Chlorophenyl)-N-(5-phenyl-1,3,4-oxadiazol-2-yl)propanamide] |  |  |  |  |  | 
24.4 ± 9.6% | O=C(Nc1nnc(-c2ccc(Cl)s2)o1)c1ccccc1 [Compound 8, N-(5-(5-Chlorothiophen-2-yl)-1,3,4-oxadiazol-2-yl)benzamide] |  |  | −18.7% | −28.6% | −71.8 (n=1) % | 

Structure (SMILES) | inhibition at 1 µM [3, 9] | Inhibition ratio (%) of fatality in PTZ-model of mice [1] | Latency to fatality (minutes) in PTZ model of mice [1] | Inhibition (%) of K-channel in DRG neurons, IA (rapid inactivating potassium current) ([2]; 1 µM, IA) | Inhibition (%) of K-channel in DRG neurons, IKd (delayed rectifier potassium current) ([2]; 1 µM, IKd) | Inhibition (%) of Na- channel in DRG neurons ([4]; 1 µM) | also measured
O=C(CCc1cccc(Cl)c1)Nc1nnc(-c2ccc(Cl)s2)o1 [Compound 7, 3-(3-Chlorophenyl)-N-(5-(5-chlorothiophen-2-yl)-1,3,4-oxadiazol-2-yl)propanamide] | 20.4 ± 1.9% | 30% and 28.6 (n=7) % | 13.6±1.8 (n=7) minutes |  |  |  | Inhibition (%) of K-channel in DRG neurons, IA (rapid inactivating potassium current) ([2]; 3.3 µM, IA): −26.0%; Inhibition (%) of K-channel in DRG neurons, IKd (delayed rectifier potassium current) ([2]; 3.3 µM, IKd): −15.6%; Inhibition (%) of Na- channel in DRG neurons ([4]; 3.3 µM): 82.2 (3.3 μM) (n=1) %
O=C(CN1CCCCC1)Nc1nnc(-c2ccccc2)o1 [Compound 13, N-(5-Phenyl-1,3,4-oxadiazol-2-yl)-2-(piperidin-1-yl)acetamide] | 55.4 ± 28.7% | 0 (n=7) % | 3.7±1.8 (n=7) minutes | 19.9% | 36.5% | −2.7 (n=1) % | 
N#CC1CCN(CC(=O)Nc2nnc(-c3ccccc3)o2)CC1 [Compound 14, 2-(4-Cyanopiperidin-1-yl)-N-(5-phenyl-1,3,4-oxadiazol-2-yl)acetamide] | 69.6 ± 6.2% | 14 (n=7) % | 11.8±2.5 (n=7) minutes | 12.9% | 30.0% | −4.7 (n=1) % | 
O=C(Nc1nnc(-c2ccccc2)o1)c1ccc(Cl)s1 [Compound 11, 5-Chloro-N-(5-phenyl-1,3,4-oxadiazol-2-yl)thiophene-2-carboxamide] | 50 ± 9.7% | 72.1% and 72.7 (n=11) % | 15.3±2.4 (n=11) minutes | 18.9±11.8% | 24.1±14.6% | 16.5±8.9 (n=7) % | IC50 [3]: 930 nM
